Measurements gathered from unrelated publications.
Lines come from different studies, so protocols differ.
Read-out: ABTS scavenging

COc1ccc(-c2nc3cc(Cl)ccc3[nH]2)cc1OCc1ccccc1 — IC50 (absorbance): 1.75 µM
O=C(Cc1c[nH]c2ccccc12)Nc1ccc(F)cc1F — IC50: 1.31 µM
Cc1c(C)c2c(c(C)c1O)CC[C@@](C)(CCC[C@H](C)CCC[C@H](C)CCCC(C)C)O2 — IC50: 8.37 mg/L
Cc1cc2nc(-c3ccccc3OCc3ccccc3)[nH]c2cc1C — IC50 (absorbance): 1.78 µM
O=C(Cc1c[nH]c2ccccc12)Nc1cccc(I)c1 — IC50: 1.15 µM
O=c1c(O[C@@H]2O[C@H](CO)[C@@H](O)[C@H](O)[C@H]2O)c(-c2ccc(O)cc2)oc2cc(O[C@@H]3O[C@H](CO)[C@@H](O)[C@H](O)[C@H]3O)cc(O)c12 — IC50 (absorbance): 30.6 µM
O=C(Cc1c[nH]c2ccccc12)Nc1ccc(Cl)cc1 — IC50: 0.46 µM
O=c1c(O[C@@H]2O[C@H](CO)[C@@H](O)[C@H](O)[C@H]2O)c(-c2ccc(O)c(O)c2)oc2cc(O)cc(O)c12 — IC50 (absorbance): 6.51 µM
Clc1ccc2[nH]c(-c3ccccc3OCc3ccccc3)nc2c1 — IC50 (absorbance): 1.78 µM
CCCCOc1ccc(NC(=O)Cc2c[nH]c3ccccc23)cc1 — IC50: 1.78 µM
Fc1ccc2[nH]c(-c3ccccc3OCc3ccccc3)nc2c1 — IC50 (absorbance): 1.77 µM
O=c1oc2c(O)c(O)cc3c(=O)oc4c(O)c(O)cc1c4c23 — IC50 (absorbance): 5.76 µM
COc1ccc(-c2nc3cc([N+](=O)[O-])ccc3[nH]2)cc1OCc1ccccc1 — IC50 (absorbance): 1.76 µM
COc1cc(-c2oc3cc(O[C@@H]4O[C@H](CO)[C@@H](O)[C@H](O)[C@H]4O)cc(O)c3c(=O)c2O[C@@H]2O[C@H](CO)[C@@H](O)[C@H](O)[C@H]2O)ccc1O — IC50 (absorbance): 41.7 µM
O=C(Cc1c[nH]c2ccccc12)Nc1ccc(Br)cc1 — IC50: 0.58 µM
